Bioassay records (PubChem BioAssay)
Most compounds without a hit are left out; they make up all but 2.6% or so of the library.
SENP7 block: blocks the human protease SENP7; Q9BQF6; recombinant SENP7, Z-RLRGG-aminoluciferin luminescence, 40 min; inhibition, % at 5 µM; hit rate 1.5% among 330,000; AID 434973;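 active = inhibition above about 50% at the single test dose, limit read from the data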;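 also: plate controls were DMSO with enzyme for no effect and no enzyme buffer wells for full effect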
SENP6 inh: inhibitors of human SENP6 protease; Q9GZR1; Recombinant SENP6 catalytic domain, aminoluciferin luminescence; inhibition, % at 10 µM; hit rate 1.8% among 330,000;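 active = inhibition above about 50% at the single tested dose, limit read from the data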;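 also: plate controls were DMSO wells with enzyme for no effect and DMSO wells lacking enzyme for full effect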
Target sequence (Q9GZR1 628-1112 limits assumed): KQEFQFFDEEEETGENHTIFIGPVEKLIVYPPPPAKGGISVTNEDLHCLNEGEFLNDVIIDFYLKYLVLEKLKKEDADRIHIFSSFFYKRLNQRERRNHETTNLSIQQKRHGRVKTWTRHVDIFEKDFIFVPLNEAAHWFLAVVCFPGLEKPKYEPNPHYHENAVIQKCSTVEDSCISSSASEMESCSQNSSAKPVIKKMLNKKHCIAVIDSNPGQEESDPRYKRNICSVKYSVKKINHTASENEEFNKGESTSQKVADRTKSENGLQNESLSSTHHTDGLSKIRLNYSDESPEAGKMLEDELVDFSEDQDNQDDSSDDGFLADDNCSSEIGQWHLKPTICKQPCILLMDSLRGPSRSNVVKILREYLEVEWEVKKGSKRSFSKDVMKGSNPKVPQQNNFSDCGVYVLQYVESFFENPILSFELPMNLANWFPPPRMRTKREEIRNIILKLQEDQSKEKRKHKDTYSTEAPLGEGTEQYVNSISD
SENP8 block-1: SENP8 (human) protease inhibition. hit rate 0.64% among 360,000. Q96LD8. recombinant SENP8, Nedd8 substrate fluorescence. inhibition, % at 20 µM; in the data active = inhibition mostly above about 40%, no sharp cut-off; inactive = mostly below about 27%
Platelet DG rel: modulates dense granule release in human platelets; hit rate 0.22% among 300,000; inhibition, %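 (compounds screened at 7.5 µM in platelet-rich plasma)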; human platelet-rich plasma, SFLLRN dense granule ATP release, luminescence;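 active = mean replicate score, as percent of positive control, at or above 50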
SENP1 FRET inh: blocks the human SENP1 SUMO protease catalytic domain; hit rate 0.21% among 360,000; recombinant SENP1 catalytic domain, CyPet-SUMO1-YPet FRET cleavage; AID 624204; Q9P0U3; inhibition, % at 10 µM;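 active = inhibition at least 30% at 10 µM, raw YFP signal under a set limit, fluorescence ratio 0.5 to 1.5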;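 also: 0% = enzyme with DMSO and 100% = no enzyme wells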
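Test system: hSENP1 catalytic domain, recombinant; Amount: 20 pM final SENP1 enzyme; Medium: Tris pH 8 buffer plus EDTA, NaCl, BME, BSA, NP40, catalase; Schedule: 50 min enzyme reaction, room temperature, light-protected; Technique: FRET fluorescence in CFP and YFP emission channels; Controls: no-enzyme wells low, DMSO-plus-enzyme wells high control.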
SENP8 block-2: SENP8 protease inhibition; purified SENP8, Z-RLRGG-aminoluciferin cleavage, luminescence; inhibition, % at 10 µM; AID 2540; hit rate 1.2% among 330,000; in the data active = inhibition above about 50%
SENP8 confirm: confirmation of human SENP8 protease inhibitors; AID 488912; shares compounds with SENP7 block; Recombinant SENP8, Z-RLRGG-aminoluciferin luminescence, 60 min; inhibition, % at 12.5 µM; hit rate 40% among 6,200;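 active = mean inhibition across replicates above about 50%, limit read from the data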
SENP6 confirm: human SENP6 inhibition, confirmed. shares compounds with SENP7 block. recombinant SENP6, Z-RLRGG-aminoluciferin luminescence. inhibition, % at 12.5 µM. hit rate 58% among 6,200. AID 488915
SENP7 conf: confirmation of human SENP7 protease inhibitors. shares compounds with SENP7 block. recombinant SENP7, Z-RLRGG-aminoluciferin luminescence, 40 min. inhibition, % at 12.5 µM. hit rate 69% among 6,200
Casp3 SENP sel: caspase-3 inhibition (SENP selectivity assay) | purified caspase-3, Z-DEVD-aminoluciferin luminescence, 60 min | hit rate 60% among 6,200 | shares compounds with SENP7 block | inhibition, % at 12.5 µM;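 active = mean inhibition above about 50%, limit read from the data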;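 also: plate controls were enzyme with DMSO for no effect and wells without caspase-3 for full effect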
Luc interf: counter-screen for SENP inhibitors: luminescence interference. Pre-incubated SENP8/Z-RLRGG-aminoluciferin, luciferase luminescence interference. hit rate 39% among 6,200. shares compounds with SENP7 block. inhibition, % at 12.5 µM;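 active = mean inhibition above about 50% when retested at one dose, limit read from the data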;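 also: plate controls were DMSO wells with completed reaction for no effect and substrate without enzyme for full effect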
* = called active by the depositor; ? = inconclusive; . = no result given.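 The calls were made as follows, unless noted: active = mean inhibition above about 50% in the one-dose retest (limit read from the data); inactive = the rest.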

SMILES	SENP7 block	SENP6 inh	SENP8 block-1	Platelet DG rel	SENP1 FRET inh	SENP8 block-2	SENP8 confirm	SENP6 confirm	SENP7 conf	Casp3 SENP sel	Luc interf
O=[N+]([O-])c1cccc(/C=N/Nc2nccnc2Cl)c1	93*	94*	13	42	2	83*	91*	91*	100*	97*	83*
c1ccc2c(C3=NNC(=NC4CC4)SC3)c[nH]c2c1	30	63*	-7	56*	-6	36	48	45	81*	80*	67*
O=C(O)CNC(=O)C(Cc1ccccc1)NC(=O)OCc1ccccc1 (centres undefined)	-2	6	10	1	1	0	.	.	.	.	.
Cc1cccc(C)c1NC(=O)CCCCCC1NC(=O)NC1C (centres undefined)	-13	14	27	-1	0	-2	.	.	.	.	.
CCCCc1nnc(NC(=O)C(C)Sc2nc(N)cc(=O)[nH]2)s1 (centres undefined)	7	-10	9	-5	2	-2	.	.	.	.	.
COc1ccc(NC(=O)c2csc3c2CCCC3)cc1	50*	43	6	11	1	25	-4	24	75*	37	17
CC(C)c1ccc(NC(=O)CCNS(=O)(=O)c2ccc3[nH]c(=O)oc3c2)cc1	9	-8	14	-7	1	-1	.	.	.	.	.
CCC(=O)Nc1cccc(-c2ccc(N3CCC(C)CC3)nn2)c1	59*	69*	-44	-9	4	49	21	56*	84*	73*	-12
Cn1c(=NC(=O)C2=NNC(=O)CC2)sc2ccccc21	-2	-27	-33	-3	0	-7	.	.	.	.	.
CC(=O)c1cnc(Nc2cccc(Cl)c2Cl)s1	48	53*	-270	-5	-4	41	62*	58*	86*	61*	5
CCOC(=O)N1CCN(CC(=O)N2c3ccccc3Sc3ccccc32)CC1	-7	2	4	-4	0	-4	.	.	.	.	.
COC(=O)C1=C(C)NC(=O)NC1c1ccc2ccccc2c1 (centres undefined)	-1	8	21	0	0	4	.	.	.	.	.
CCN(CC)CCNC(=O)c1cc([N+](=O)[O-])c(N(C)C)cc1OC	-2	-2	31	5	1	-2	.	.	.	.	.
COc1cccc(/C=N/NC(=S)Nc2cccc(C(=O)O)c2)c1O	98*	97*	-203	3	-10	95*	98*	99*	102*	97*	84*
CCOC(=O)c1c(NC(=O)CSc2nnnn2-c2ccccc2)sc2c1CC(C)(C)NC2(C)C	-10	-12	-3	-3	-6	-1	.	.	.	.	.
COc1cccc(NC(=O)c2ccc(NCCCN3CC(C)CC(C)C3)c([N+](=O)[O-])c2)c1 (centres undefined)	.	.	21	0	3	.	.	.	.	.	.
CCOC(=O)C1=C(C)c2ccccc2N(C(=O)OC)C1(C)C(=O)OCC (centres undefined)	9	.	-13	.	0	.	.	.	.	.	.
Cc1ccc(C(=O)CC(c2cccs2)S(=O)(=O)c2ccc(C)cc2)cc1 (centres undefined)	63*	62*	30	-13	1	-4	7	8	-4	4	4
COc1cccc(NC(=O)c2ncc(Cl)c(Cl)c2Cl)c1	90*	70*	17	5	2	87*	49	89*	101*	91*	18
Cc1ccc(S(=O)(=O)CC(=O)Nc2nc3ccc(S(N)(=O)=O)cc3s2)cc1	-4	5	-12	-10	-12	-7	.	.	.	.	.
CCc1ccccc1NC(=O)Nn1cnnc1	-5	11	-2	-5	2	3	.	.	.	.	.
CCN1CCN(C(=O)c2ccc(-c3nc4ccccc4s3)s2)CC1	47	61*	-319	5	-4	40	56*	52*	82*	69*	19
CN(C)C(=O)c1nc2ccc(Cl)cn2c1CN1CCCC(OCc2ccccc2)C1 (centres undefined)	1	-29	-5	1	-4	-2	.	.	.	.	.
CC(=O)Oc1ccc2c(=O)c(-c3nc4ccccc4s3)coc2c1	99*	98*	-112	61*	-83	94*	45	39	30	72*	51*
Nc1nc(-c2ccccc2)nc2sc3c(c12)CCCC3	75*	84*	-401	-11	0	58*	3	70*	90*	46	12
SMILES	SENP7 block	SENP6 inh	SENP8 block-1	Platelet DG rel	SENP1 FRET inh	SENP8 block-2	SENP8 confirm	SENP6 confirm	SENP7 conf	Casp3 SENP sel	Luc interf
COc1ccc(CN2C(=O)C(CC(=O)NCCCN(C)C)CC(C(=O)N3CCCCCC3)=C2C)cc1 (centres undefined)	.	.	7	.	-1	.	.	.	.	.	.
CCOc1ccc(CNc2nc3ccccc3n2C)cc1	69*	84*	20	-1	1	56*	-3	59*	88*	86*	72*
COc1ccc(/C=N/OCC(=O)Nc2nc3ccccc3s2)cc1OC	75*	87*	21	-2	2	70*	11	78*	94*	64*	51*
Cc1cccc(C(=O)Nc2sc(-c3ccccc3)cc2C(=O)O)c1	0	85*	-432	0	-10	65*	78*	75*	72*	16	84*
CCn1nccc1C(=O)Nc1ccc(C(=O)OC(C)C)cc1	76*	77*	7	4	-1	67*	8	68*	88*	67*	59*
Cc1cc(COc2ccccc2)oc1C(=O)O	100*	95*	21	-11	1	97*	99*	100*	103*	88*	98*
COc1ccc(-c2cc(-c3ccccc3)no2)cc1	100*	97*	16	?	0	92*	8	81*	86*	76*	49
O=C1C(c2ccnc3ccccc23)=C(O)c2ccccc21	97*	64*	62*	20	16	39	86*	86*	97*	94*	88*
O=C1c2ccccc2S(=O)(=O)c2cc(N3CCOCC3)ccc21	69*	62*	-141	1	-27	46	26	20	25	34	18
O=C1CC(c2ccc3c(c2)OCCO3)Oc2ccc([N+](=O)[O-])cc21 (centres undefined)	98*	99*	20	13	0	96*	44	98*	101*	51*	20
c1ccc2[nH]c(-c3ccc4c(c3)OCO4)nc2c1	97*	96*	-134	73*	0	93*	96*	97*	102*	97*	96*
COc1ccc(-c2cc3ccc(OCC(C)=O)cc3oc2=O)cc1OC	1	12	-317	5	-82	0	.	.	.	.	.
CC1Cc2ccccc2N1C(=O)COC(=O)c1ccco1 (centres undefined)	.	.	6	.	1	.	.	.	.	.	.
Cc1ccc2nc(N3CCN(Cc4ccc(F)cc4)C3=O)c(C)cc2c1	-2	-12	-42	3	-1	-2	.	.	.	.	.
Cc1ccc(S(=O)(=O)N[C@H](C(=O)N2CCC(C(=O)N[C@@H](CC(=O)O)C(=O)O)CC2)C(C)C)cc1	-4	-6	13	-1	1	-3	.	.	.	.	.
